Assay outcomes deposited in PubChem BioAssay by The Scripps Research Institute Molecular Screening Center.
The list is not random: actives were taken first. Their share in the collection is about 2.5%.
mABHD4 FP = ABHD4 inhibitors, primary screen, biochemical, fluorescence polarization, mouse; (Lyso)-N-acylphosphatidylethanolamine lipase (Mus musculus), Q8VD66; purified mABHD4, FP-Rh probe fluorescence polarization; inhibition, % at 8.92 µM; actives 0.54% (n = 370,000); AID 720543, 2013;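 active = inhibition exceeding the mean over every tested compound plus 3 SD, cut at about 30% in these data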;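 also: 0% = plate median of compound wells and 100% = S159A mutant with DMSO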
Target sequence (Q8VD66 whole entry, looked up): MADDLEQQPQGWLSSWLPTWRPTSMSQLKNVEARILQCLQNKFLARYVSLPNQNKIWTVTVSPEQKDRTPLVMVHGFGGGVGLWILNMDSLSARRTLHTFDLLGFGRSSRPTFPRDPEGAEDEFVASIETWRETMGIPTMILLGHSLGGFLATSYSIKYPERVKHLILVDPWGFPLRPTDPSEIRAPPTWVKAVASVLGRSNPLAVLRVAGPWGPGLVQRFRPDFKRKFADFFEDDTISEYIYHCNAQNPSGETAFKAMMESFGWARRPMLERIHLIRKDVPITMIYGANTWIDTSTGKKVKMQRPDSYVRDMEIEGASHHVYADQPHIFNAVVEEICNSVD
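Material: mouse ABHD4 enzyme, wild type; Benchmarks: S159A mutant high control, sample median low control; Buffer or medium: HEPES pH 7.0, NaCl, Pluronic buffer; Signal: fluorescence polarization; Read-out: percent inhibition of probe binding, normalized to plate controls; Timing: pre-incubation 45 min, probe exposure 60 min, at 25 °C; Dosing: 8.92 µM, single dose.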
HTRA1 inh = HTRA1 serine protease inhibitors, primary screen, biochemical, fluorescence polarization, HTS | inhibition, % at 5.96 µM | Q92743 | actives 0.5% (n = 340,000) | recombinant HTRA1, FP-rhodamine activity-based probe | AID 504803, 2011; in the data active = inhibition above about 36%;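 also: 0% = enzyme with DMSO and 100% = wells lacking enzyme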
PRMT1 FP inh = PRMT1 methyltransferase inhibitors, primary screen, biochemical, fluorescence polarization; recombinant PRMT1, activity-based probe fluorescence polarization; Protein arginine N-methyltransferase 1 (Homo sapiens), Q99873; actives 1.3% (n = 370,000); inhibition, % at 2.79 µM;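 active = inhibition above about 21% made by adding two undisclosed values, limit read from the data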
TCR CD3 inh = inhibitors of human TCR-CD3 interaction, primary screen, biochemical, fluorescence, TAMRA-labeled TCR probe; actives 0.37% (n = 360,000); inhibition, % at 9.4 µM; in the data active = inhibition above about 19%;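 also: recombinant mutant TCR 2C K166C tagged with TAMRA read by polarization; 0% = receptor in buffer alone and 100% = receptor with positive control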
SIAE primary = human SIAE inhibitors, primary screen, biochemical, fluorescence polarization, FP-Rh probe, 1536-well HTS | Sialate O-acetylesterase (Homo sapiens), Q9HAT2 | SIAE FP-Rh probe binding | inhibition, % at 9.66 µM | actives 0.69% (n = 370,000) | AID 1053197, 2014;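 active = inhibition above a cutoff: mean of compounds within the control limits plus 3 SD of those, cut at about 17% in these data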;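 also: 0% = plate median of compound wells and 100% = probe without SIAE protein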
PRMT1 confirm = PRMT1 methyltransferase inhibitors, confirmation, biochemical, fluorescence polarization, triplicate | recombinant His-PRMT1, activity-based probe fluorescence polarization | actives 42% (n = 3,300) | inhibition, % at 2.79 µM | shares compounds with PRMT1 FP inh;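 active = mean inhibition across replicates above the hit cutoff derived for the earlier primary screen, cut at about 22% in these data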
The depositor's hits bear a star; x = no result given.

SMILES | mABHD4 FP | HTRA1 inh | PRMT1 FP inh | TCR CD3 inh | SIAE primary | PRMT1 confirm
CC(=O)Nc1ccc(S(=O)(=O)/N=C2/NC(=O)/C(=C\c3ccco3)S2)cc1 | 15 | -4 | 35* | 15 | -45 | 13
CCCc1cc(=O)oc2cc(OCc3ccc(C(=O)O)cc3)ccc12 | -18 | -9 | -2 | 4 | -8 | x
COc1ccc(Cn2c(-c3ccc(Br)cc3)c[n+]3ccccc23)cc1 | -10 | 3 | 2 | 1 | 0 | x
C=CCc1c(C)[nH]c(=S)c(C#N)c1C | 6 | -14 | 32* | 6 | -7 | 53*
COc1ccccc1C(=O)NC(=S)Nc1cccc2cc(O)ccc12 | -55 | -47 | 0 | 10 | -16 | x
COc1ccc(C(=O)NCC23C=CC(O2)C2C(=O)N(Cc4ccccc4)C(=O)C23)cc1 (stereo unspecified) | 0 | 3 | 54* | 0 | 3 | 7
CCOC(=O)c1ccc(NC(=S)N2CCN(S(C)(=O)=O)CC2)cc1 | 2 | 1 | -3 | 6 | 2 | x
CN1CCC(CNC(=O)Nc2csc3ccccc23)CC1 | 3 | x | 42* | -8 | 2 | -1
O=C(Nc1c(-c2ccccc2)nc2ncccn12)c1ccc(F)cc1 | 1 | x | -2 | x | 1 | x
COCCn1c(C)cc(C(=O)CSc2ccc3ccccc3n2)c1C | 10 | -16 | 35* | -4 | 14 | -3
C[C@@H]1[C@@H](O)C[C@@]2(C[C@H](O)c3cc(Cl)ccc3O2)O[C@H]1c1ccccc1Cl | -20 | x | 1 | x | 5 | x
O=[N+]([O-])c1ccccc1C=NNC(=S)NN=Cc1ccccc1[N+](=O)[O-] | 9 | 10 | 8 | -6 | 4 | x
COc1ccc(/C(O)=C2\C(=O)C(=O)N(Cc3ccco3)C2c2cc(OC)ccc2OC)cc1 (stereo unspecified) | 4 | -8 | 1 | 2 | 3 | x
Cc1[nH]c2ccccc2c1SCC(=O)O | 0 | 4 | 1 | 5 | 6 | x
CCOC(=O)[C@@]12CCCC3=C1N(CCC3)C(=O)[C@H]2CC(=O)N1CCSCC1 | 4 | x | -1 | x | 6 | x
c1ccc(Cn2c(SCC3CCCCC3)nnc2-c2cccnc2)cc1 | -2 | x | 46* | x | 2 | -4
Cc1ccc(F)cc1NC(=O)CSCc1nc2sc(C)c(C)c2c(=O)[nH]1 | 6 | -9 | 34* | 9 | 6 | 38*
O=C(/C=C/c1ccco1)NC(=S)Nc1cccc(C(=O)O)c1 | 25 | 11 | 34* | 5 | 9 | 30*
O=C(CCN1C(=O)c2ccccc2S1(=O)=O)NCc1ccccc1Cl | -2 | 9 | -1 | -1 | 1 | x
S=C(NCc1ccccc1)NNc1nc2ccccc2[nH]1 | 15 | 10 | 39* | 6 | 8 | 67*
O=C(CSc1nnc(SCc2ccc(Cl)cc2)s1)N/N=C/c1c[nH]c2ccccc12 | 5 | -5 | 1 | 1 | 0 | x
Clc1nssc1=Nc1nncs1 | 0 | 7 | 97* | 3 | 2 | 92*
Cn1c(CS/C(N)=N/N=C/c2ccccc2)c(Br)c(=O)n1-c1ccccc1 | 8 | 3 | 42* | -1 | 7 | 56*
CC(C)c1ccc(N2C(=O)C(Cl)=C(N3CCOCC3)C2=O)cc1 | 4 | 2 | 1 | 14 | -4 | x
C[C@]12Cc3ccccc3C1CC1=N[C@@H](C3CCCCC3)O[C@@]13C[C@@H]2C(=O)N3C1CCN(Cc2ccccc2)CC1 (stereo partly specified) | 10 | x | -3 | -2 | 3 | x
O=C(O)c1ccc(C2NCC(c3ccccc3Cl)c3c2[nH]c2ccccc32)cc1 (stereo unspecified) | 7 | -27 | -3 | -2 | 0 | x
O=C(O)CSC1CC(=O)N(c2ccc(F)cc2)C1=O (stereo unspecified) | -10 | -1 | 26* | -2 | -4 | 1
O=c1c2ccccc2sn1-c1nccs1 | 10 | x | 97* | -1 | -2 | 88*
COc1ccc(NC(=O)C2(S(=O)(=O)c3ccc(C)cc3)CC2)cc1OC | -7 | 5 | -12 | 6 | -6 | x
